Experimental data gathered from unrelated publications.
Compare with care: the assays were run in different laboratories. In brackets after ≈: the same amount, converted by molar mass.

| Compound | target or system | assay | system | setting | quantity | value |
| --- | --- | --- | --- | --- | --- | --- |
| CCC1(c2ccc(N)cc2)CCC(=O)NC1=O (stereo not shown) | DU-145 | cell growth or viability, CCK-8 |  | 48 h | IC50 | > 50 µM |
| O=C(O)c1cn(C2CC2)c2cc(N3CCNCC3)c(F)cc2c1=O | Mycolicibacterium vaccae | microbial growth | IMET10670 | 5 µg/mL | inhibition zone | 41 mm |
| COC(=O)c1cc(-c2cccc(NC(=S)Nc3ccc(C#N)cc3)c2)on1 | Mycobacteroides abscessus | microbial growth, broth dilution | ATCC19977 | 48 h | MIC | > 64 mg/L |
| CO[C@H]1/C=C/O[C@@]2(C)Oc3c(C)c(O)c4c(O)c(c(/C=N/N5CCN(C)CC5)c(O)c4c3C2=O)NC(=O)/C(C)=C\C=C\[C@H](C)[C@H](O)[C@@H](C)[C@@H](O)[C@@H](C)[C@H](OC(C)=O)[C@@H]1C | Mycobacteroides abscessus | microbial growth | ATCC19977 |  | MIC | 25 to 100 mg/L (≈ 30.4 to 122 µM) |
| N.N.[Cl][Pt][Cl] | PLC | cell growth or viability |  | 24 h | IC50 | 63.9 µM |
| COCCOCOc1cc(O)c(-c2cc(-c3ccc(C(=O)O)cc3)n(-c3ccccc3)n2)cc1C12CC3CC(CC(C3)C1)C2 | Jurkat | cell growth or viability, ATP luminescence |  | 24 h | IC50 | 2.54 µM |
| Cn1cnc(Cn2c(=O)[nH]/c(=N\c3cc4cn(C)nc4cc3Cl)n(Cc3cc(F)c(F)cc3F)c2=O)n1 | Alphacoronavirus 1 | viral replication, inhibitor, qPCR | CRFK |  | EC50 | ~50 µM |
| COCCOCOc1cc(OCc2cc(F)cc(F)c2)c(C(=O)/C=C/c2ccc(C(=O)O)cc2)cc1C12CC3CC(CC(C3)C1)C2 | Jurkat | cell growth or viability, ATP luminescence |  | 24 h | IC50 | 0.93 µM |
| CN(C(=O)/C=C/c1ccoc1)[C@@H]1CC[C@@]2(O)[C@H]3Cc4ccc(O)c5c4[C@@]2(CCN3CC2CC2)[C@H]1O5 |  | thermal pain | mouse | subcutaneous | ED50 | 0.046 mg/kg |
| COC(=O)c1cc(-c2cccc(NC(=O)Nc3cccc(Cl)c3)c2)on1 | Mycobacteroides abscessus | microbial growth, broth dilution | ATCC19977 | 48 h | MIC | > 64 mg/L |
| [H]/N=C(/N)N[C@H]1[C@H](O)[C@@H](O)[C@H](O[C@@H]2O[C@@H](C)[C@](O)(C=O)[C@H]2O[C@@H]2O[C@@H](CO)[C@H](O)[C@@H](O)[C@@H]2NC)[C@@H](N/C(N)=N\[H])[C@@H]1O | Mycobacteroides abscessus | microbial growth | ATCC19977 |  | MIC | 50 mg/L (≈ 86 µM) |
| COC(=O)c1cc(-c2cccc(NC(=O)Nc3ccc(Cl)cc3Cl)c2)on1 | Mycobacteroides abscessus | microbial growth, broth dilution | ATCC19977 | 48 h | MIC | > 64 mg/L |
| COc1c2c(cc3c1OCO3)[C@]13C=C[C@H](OC)C[C@@H]1[N@](C2)C[C@H]3OC(=O)c1ccc2ccccc2c1 | MOLT-4 | cell growth or viability, WST-1 |  |  | IC50 | > 10 µM |
